One may read the IC50 as the point on the concentration scale where inhibition reaches its midpoint. Higher therefore signals weaker potency.

Consider 33 compounds from ChEMBL document CHEMBL2434875, “Novel nonsecosteroidal VDR agonists with phenyl-pyrrolyl pentane skeleton” (Eur J Med Chem, 2013).

Series [1] deals with MCF7. Briefly: Cytotoxicity against human MCF7 cells after 48 hrs by MTT assay. The series is classed as functional, cell-based. The note with it: MCF7, 48 h. In outline:
(§1)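 HaCaT or MCF-7 cells grown 48 h at 37 °C, 5% CO₂, no medium change. MTT (5 mg/mL) with DMEM added, 4 h. Medium replaced by DMSO to dissolve formazan, A570 read. IC50 from log-linear dose regression. Compounds above 85% efficacy rescreened for the final IC50. Triplicate experiments.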

Series [2] concerns HaCaT. Kind of series: Cytotoxicity against human HaCaT cells at >50 uM after 48 hrs by MTT assay. The class given is functional, cell-based. In outline: as §1
(In general: Tetrazolium assays rely on reduction of a dye to a coloured formazan, in cell work by metabolically active cells.)

Series [3] deals with HaCaT. Briefly: Cytotoxicity against human HaCaT cells after 48 hrs by MTT assay. The class given is functional, cell-based. In a few lines: as §1
Series [4] has as its system Mus musculus. Kind of series: In vivo calcemic activity in ICR mouse assessed as serum calcium level at 5 ug/kg, sc administered for 7 days (reference value: 8.76 mg/dL). The note with it: 0.005 mg/kg, 168 h. The series is classed as ADME, organism-based.
For series [5], the target named is T1, Vitamin D3 receptor (Homo sapiens) (UniProt P11473).
T1 sequence (whole entry): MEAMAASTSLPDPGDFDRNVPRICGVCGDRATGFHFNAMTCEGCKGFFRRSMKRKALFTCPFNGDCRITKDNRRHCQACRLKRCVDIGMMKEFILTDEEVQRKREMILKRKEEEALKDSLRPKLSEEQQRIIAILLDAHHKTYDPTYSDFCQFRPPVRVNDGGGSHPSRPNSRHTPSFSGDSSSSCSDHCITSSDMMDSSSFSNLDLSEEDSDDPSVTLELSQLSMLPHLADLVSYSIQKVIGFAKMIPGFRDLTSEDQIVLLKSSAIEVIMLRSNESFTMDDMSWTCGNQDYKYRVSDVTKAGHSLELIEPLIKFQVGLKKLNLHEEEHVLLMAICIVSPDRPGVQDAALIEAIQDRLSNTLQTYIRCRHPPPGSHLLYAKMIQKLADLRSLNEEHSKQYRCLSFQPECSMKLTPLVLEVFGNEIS
Briefly: Agonist activity at VDR in human HL60 cells assessed as induction of cell differentiation at >50 uM after 96 hrs by NBT reduction assay. The class given is cell-based. As to conditions: HL-60.

Series [6] concerns MCF7. Kind of series: Cytotoxicity against human MCF7 cells at >50 uM after 48 hrs by MTT assay. The series is classed as functional, cell-based. In a few lines: as §1
For series [7], the system named is Mus musculus. Briefly: In vivo calcemic activity in ICR mouse assessed as serum calcium level at 0.5 mg/kg, sc administered for 7 days (reference value: 8.76 mg/dL). The class given is ADME, organism-based. The arrangement: dose 0.5 mg/kg, route subcutaneous. The note with it: 168 h.
In series [8] the test system is Mus musculus. Kind of series: In vivo calcemic activity in ICR mouse assessed as serum calcium level at 10 mg/kg, sc administered for 7 days (reference value: 8.76 mg/dL). The class given is ADME, organism-based. The arrangement: dose 10 mg/kg, route subcutaneous. The note with it: 168 h.
The test system of series [9] is Mus musculus. Kind of series: In vivo calcemic activity in ICR mouse assessed as serum calcium level at 30 mg/kg, sc administered for 7 days (reference value: 8.76 mg/dL). The class given is ADME, organism-based. The arrangement: dose 30 mg/kg, route subcutaneous. As to conditions: 168 h.

The source made the active and inactive calls. No cut-off for these calls is given here.

As for `CCC(CC)(c1ccc(OCC(O)C(C)(C)C)c(C)c1)c1ccc(C(=O)NCCCO)n1C` (stereo unspecified), in [1], the IC50 stood at 16.4 µM. Moreover, the “growth inhibition (GI)” value in series [2] was “inactive”.
Take `CCn1c(C(=O)NCCO)ccc1C(CC)(CC)c1ccc(OCC(O)C(C)(C)C)c(C)c1` (stereo unspecified): the IC50 was 2.08 µM in [3] and 1.81 µM in [1].
With `C=C1/C(=C\C=C2/CCC[C@]3(C)[C@@H]([C@H](C)CC[C@@H](O)C(C)C)CC[C@@H]23)C[C@@H](O)C[C@@H]1O` [TACALCITOL], the IC50 in [3] is 2.07 µM; in series [1], 0.057 µM. For the same compound, the Activity in series [4] was 12.14 mg/dL.
For `CCC(CC)(c1ccc(OCC(O)C(C)(C)C)c(C)c1)c1ccc(C(=O)N[C@@H](C)C(=O)O)n1C` (stereo partly specified), the result in series [5] was inactive.
For the compound `CCC(CC)(c1ccc(OCC(=O)C(C)(C)C)c(C)c1)c1ccc(C(=O)NCC(=O)OC)n1C`, the “growth inhibition (GI)” value in series [2] and in [6] was “inactive” each time.
Consider `CCn1c(C(=O)NCC(=O)OC)ccc1C(CC)(CC)c1ccc(OCC(=O)C(C)(C)C)c(C)c1`, for which the “growth inhibition (GI)” value in series [2] and in series [6] was “inactive” each time.
Regarding `CCn1c(C(=O)N[C@@H](CC(=O)O)C(=O)O)ccc1C(CC)(CC)c1ccc(OCC(=O)C(C)(C)C)c(C)c1`, the result in [5] was inactive.
Consider `CCC(CC)(c1ccc(OCC(O)C(C)(C)C)c(C)c1)c1ccc(C(=O)NCCC(=O)O)n1C` (stereo unspecified), for which the “growth inhibition (GI)” value in [2] and in series [6] was “inactive” throughout.
Take `CCn1c(C(=O)NCCC(=O)O)ccc1C(CC)(CC)c1ccc(OCC(=O)C(C)(C)C)c(C)c1`: the outcome in [5] was inactive.
Take `CCC(CC)(c1ccc(OCC(=O)C(C)(C)C)c(C)c1)c1ccc(C(=O)NCC(=O)O)n1C`: the outcome in series [5] was inactive.
Same read-out and setting: next, `CCC(CC)(c1ccc(OCC(=O)C(C)(C)C)c(C)c1)c1ccc(C(=O)N[C@@H](CC(=O)OC)C(=O)OC)n1C`: “inactive”.
For `CCC(CC)(c1ccc(OCC(O)C(C)(C)C)c(C)c1)c1ccc(C(=O)NCCO)n1C` (stereo unspecified), in series [5], the outcome was inactive.
With `CCn1c(C(=O)N[C@@H](C)C(=O)O)ccc1C(CC)(CC)c1ccc(OCC(=O)C(C)(C)C)c(C)c1`, the result in series [5] was inactive.
Same read-out and setting: next, `CCn1c(C(=O)NCCC(=O)OC)ccc1C(CC)(CC)c1ccc(OCC(=O)C(C)(C)C)c(C)c1`: “inactive”; `CCn1c(C(=O)N[C@@H](CC(=O)O)C(=O)O)ccc1C(CC)(CC)c1ccc(OCC(O)C(C)(C)C)c(C)c1` (stereo partly specified): “inactive”.
For the compound `CCn1c(C(=O)N[C@@H](C)C(=O)O)ccc1C(CC)(CC)c1ccc(OCC(O)C(C)(C)C)c(C)c1` (stereo partly specified), in [1], the midpoint of inhibition, the IC50, lay at 0.18 µM. Moreover, the “growth inhibition (GI)” value in series [2] is “inactive”.
On to `CCn1c(C(=O)NCCCO)ccc1C(CC)(CC)c1ccc(OCC(O)C(C)(C)C)c(C)c1` (stereo unspecified), for which the result in series [5] was inactive.
`CCC(CC)(c1ccc(OCC(=O)C(C)(C)C)c(C)c1)c1ccc(C(=O)NCCC(=O)OC)n1C` showed an IC50 in [3] of 28.9 µM. In series [6], the “growth inhibition (GI)” value is “inactive”.
In series [1], `CCC(CC)(c1ccc(OCC(=O)C(C)(C)C)c(C)c1)c1ccc(C(=O)N[C@@H](CC(=O)O)C(=O)O)n1C` showed an IC50 of 0.16 µM. Besides, the “growth inhibition (GI)” value in series [2] was “inactive”.
Consider `CCn1c(C(=O)N[C@@H](CC(=O)OC)C(=O)OC)ccc1C(CC)(CC)c1ccc(OCC(=O)C(C)(C)C)c(C)c1`, for which the result in [5] was inactive.
Regarding `CCC(CC)(c1ccc(OCC(=O)C(C)(C)C)c(C)c1)c1ccc(C(=O)N[C@@H](C)C(=O)O)n1C`, the “growth inhibition (GI)” value in [2] and in series [6] was “inactive” throughout.
`CCC(CC)(c1ccc(OCC(O)C(C)(C)C)c(C)c1)c1ccc(C(=O)N[C@H](CO)CCO)n1C` (stereo partly specified): the IC50 was 0.19 µM in series [3] and 0.00783 µM in series [1]. Further, the Activity in series [7] was 8.91 mg/dL; in series [8], 9.29 mg/dL; in [9], 8.94 mg/dL.
Consider `CCn1c(C(=O)NCC(=O)O)ccc1C(CC)(CC)c1ccc(OCC(O)C(C)(C)C)c(C)c1` (stereo unspecified), for which the outcome in [5] was inactive.
Consider `CCC(CC)(c1ccc(OCC(O)C(C)(C)C)c(C)c1)c1ccc(C(=O)NCC(=O)O)n1C` (stereo unspecified), for which half-maximal inhibition in series [3] (IC50) was put at 9.81 µM. Besides, the “growth inhibition (GI)” value in series [6] is “inactive”.
In the case of `CCn1c(C(=O)N[C@H](CO)CCO)ccc1C(CC)(CC)c1ccc(OCC(O)C(C)(C)C)c(C)c1` (stereo partly specified), the IC50 in series [3] was 1.25 µM; in [1], 0.3 µM.
`CCC(CC)(c1ccc(OCC(O)C(C)(C)C)c(C)c1)c1ccc(C(=O)N[C@@H](CC(=O)O)C(=O)O)n1C` (stereo partly specified): the result in [5] was inactive.
For the compound `CCn1c(C(=O)N[C@@H](C)CO)ccc1C(CC)(CC)c1ccc(OCC(O)C(C)(C)C)c(C)c1` (stereo partly specified), the IC50 in series [3] stood at 2.06 µM; in series [1], 0.307 µM. The Activity in series [7] was 8.09 mg/dL; in series [8] it was 8.3 mg/dL; in series [9], 9.08 mg/dL.
For `CCC(CC)(c1ccc(OCC(=O)C(C)(C)C)c(C)c1)c1ccc(C(=O)N[C@@H](C)C(=O)OC)n1C`, in series [5], the outcome was inactive.
Still for that read-out and setting: next, `CCn1c(C(=O)NCC(=O)O)ccc1C(CC)(CC)c1ccc(OCC(=O)C(C)(C)C)c(C)c1`: “inactive”.
For `CCn1c(C(=O)NCCC(=O)O)ccc1C(CC)(CC)c1ccc(OCC(O)C(C)(C)C)c(C)c1` (stereo unspecified), the “growth inhibition (GI)” value in series [2] and in series [6] was “inactive” in each case.
Compound `CCC(CC)(c1ccc(OCC(O)C(C)(C)C)c(C)c1)c1ccc(C(=O)N[C@@H](C)CO)n1C` (stereo partly specified) showed an IC50 in series [3] of 15.7 µM. Moreover, in series [6], the “growth inhibition (GI)” value was “inactive”.
For the compound `CCn1c(C(=O)N[C@@H](C)C(=O)OC)ccc1C(CC)(CC)c1ccc(OCC(=O)C(C)(C)C)c(C)c1`, the result in series [5] was inactive.
The same measure, in the same setting: as for `CCC(CC)(c1ccc(OCC(=O)C(C)(C)C)c(C)c1)c1ccc(C(=O)NCCC(=O)O)n1C`, the entry is “inactive”.
